Ecoli WT expand = growth inhibitors of E. coli BW25113 wild type | OD600 absorbance | growth inhibition, % at 100 µM | 0.15% of 98,000 active;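 active = growth inhibition above about 50% at one test dose, limit read from the data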;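 note: growth measured after 20 h incubation at 37 °C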
D1 mod = D1 dopamine receptor (human) allosteric modulation | P21728 | HEK293 D1, CRE-luciferase, dopamine EC30 potentiation; actives deviate in either direction | B-score at 10 µM | 5.9% of 58,000 active;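 active = luminescence count or its row- and column-corrected plate score outside the 99.7% band of the plate's sample wells, on either side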
Target sequence (P21728 whole entry, looked up): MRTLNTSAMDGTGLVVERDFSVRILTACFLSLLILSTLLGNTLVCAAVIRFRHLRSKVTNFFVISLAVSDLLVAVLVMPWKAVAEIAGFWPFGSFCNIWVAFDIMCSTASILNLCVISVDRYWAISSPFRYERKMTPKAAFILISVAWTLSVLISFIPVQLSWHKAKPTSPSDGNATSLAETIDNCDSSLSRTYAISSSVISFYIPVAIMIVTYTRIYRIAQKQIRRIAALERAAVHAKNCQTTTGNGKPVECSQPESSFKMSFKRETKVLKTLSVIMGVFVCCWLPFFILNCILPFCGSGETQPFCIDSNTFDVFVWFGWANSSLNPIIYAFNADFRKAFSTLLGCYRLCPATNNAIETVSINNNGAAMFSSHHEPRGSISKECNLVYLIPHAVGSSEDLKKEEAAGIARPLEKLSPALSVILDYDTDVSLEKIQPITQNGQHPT
DAT uptake mod = human DAT dopamine uptake with cocaine, either direction | Q01959 | LLC-PK1 hDAT cells, [14C]-dopamine uptake with cocaine IC80; actives deviate in either direction | B-score at 10 µM | 1.3% of 110,000 active | AID 449768;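 active = Z score or B-score, a plate-position-corrected score, falls beyond the plate's 99.7% confidence bounds, in either direction; inactive = both scores lie inside the 99.7% bounds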
Ecoli tolC = growth inhibitors of E. coli BW25113 tolC mutant. OD615. growth inhibition, % at 10 µM (by protocol). 2.2% of 65,000 active. AID 573;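 active = growth inhibition at or above a cutoff equal to the mean over every tested compound plus 3 SD, cut at about 60% in these data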;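 note: growth measured after 20 h incubation at 37 °C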
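test system = E. coli BW25113 ΔtolC::kan bacteria | medium = LB with kanamycin 50 µg/mL | signal = OD at 615 nm | schedule = 37 °C, 20 h exposure | evaluation = % inhibition of E. coli growth | compound dosing = one dose of 10 µM final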
PostGolgi ctrl = yeast control strain growth, post-Golgi counter-screen; efflux-deficient yeast background strain, growth absorbance A615, 16 h; inhibition, % at 10 µM; 5% of 98,000 active
PostGolgi yeast = growth inhibition of a yeast mutant, post-Golgi transport screen | post-Golgi transport phenotypic cell assay | 0.9% of 98,000 active | inhibition, % at 10 µM;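 note: yeast cells grown in 1536-well plates; yeast grown about 18 h at 30C before absorbance read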
Large screens that a line does not name were inactive; ! = not confirmed by another sample. Hits are enriched below; roughly 9.3% of the tested compounds scored in any of these assays. Cut-off read from the data, not from the text of the source, unless noted: active = inhibition above about 30%; inactive = the rest.

CCN(Cc1ccccc1)S(=O)(=O)c1ccc(C(=O)Nc2nnc(-c3ccccc3OC)o2)cc1	Ecoli tolC 97.8 (no result: DAT uptake mod)
C=C(C)C(=O)Nc1cccc(C2=NOC3(C2)C[C@@H](C(N)=O)N(C(=O)CC(c2ccccc2)c2ccccc2)C3)c1 (some centres not stated)	none (no result: Ecoli WT expand, D1 mod, Ecoli tolC, PostGolgi ctrl, PostGolgi yeast)
CCN(C(=O)c1cnc(N2CCN(c3ncccn3)CC2)c2ccccc12)c1cccc(Cl)c1	DAT uptake mod 2.2!
Cc1cc(N2CCN(C(=O)OC(C)(C)C)CC2)n2ncnc2n1	none
O=C(CSc1ncn(-c2ccccc2)n1)Nc1nccs1	none (no result: D1 mod, Ecoli tolC)
O=C(O)CCCC(=O)Nc1ccc(Br)cc1	none (no result: D1 mod, Ecoli tolC)
CC(C)(C)C(=O)C(Cc1ccccc1)n1cncn1 (configuration not stated)	PostGolgi ctrl 45, PostGolgi yeast 51 (no result: D1 mod, Ecoli tolC)
COc1ccccc1-c1cc(C(=O)N2CCN(c3ccccc3OC)CC2)no1	Ecoli tolC 63.5, PostGolgi ctrl 37.6
CN(C(=O)c1cnc(N2CCN(c3ncccn3)CC2)c2ccccc12)c1ccc(Cl)cc1	PostGolgi ctrl 73
CCc1ccc(NC(=O)c2ccc3ncsc3c2)cc1	PostGolgi ctrl 71 (no result: D1 mod, DAT uptake mod, Ecoli tolC)
COC(=O)c1nnn(-c2nonc2N)c1CSc1nc2ccccc2s1	PostGolgi ctrl 60
COc1ccc(C/C(O)=C(\C#N)c2nc3ccccc3s2)cc1	Ecoli tolC 74
CC(=O)c1ccc(OCC(O)COc2ccc(C(C)=O)cc2)cc1	none
O=C1NC(=O)/C(=C\c2ccccc2Oc2ccc(F)c(F)c2)S1	PostGolgi ctrl 43 (no result: D1 mod, Ecoli tolC)
O=C(/C=C/c1cccnc1)c1ccc(NC(=O)c2cccc(Br)c2)cc1	PostGolgi ctrl 40.0 (no result: D1 mod, Ecoli tolC)
O=C(O)C(Cc1c[nH]c2ccccc12)NS(=O)(=O)c1cccc2nsnc12 (configuration not stated)	none (no result: Ecoli WT expand, DAT uptake mod, PostGolgi ctrl, PostGolgi yeast)
CS(=O)(=O)c1ccc2nc(NC(=O)c3cccs3)sc2c1	D1 mod -5.7
CN1/C(=C/C2CC(=O)N(c3ccc([N+](=O)[O-])cc3)C2=O)C(C)(C)c2ccccc21 (configuration not stated)	DAT uptake mod 2.92 (no result: D1 mod, Ecoli tolC)
CCCCCC#CCC#CCC#CCC#CCCCC(=O)O	none (no result: Ecoli WT expand, PostGolgi ctrl, PostGolgi yeast)
Cc1ccc(-c2nnc(CSc3nnc(COc4ccccc4)n3-c3ccc(C)cc3)o2)cc1	PostGolgi ctrl 34
Cc1ccc(-c2cc(-c3ccccc3Cl)[nH]n2)c(O)c1	PostGolgi ctrl 37.6
Cn1c(=O)[nH]c(=O)c2c1nc(N1CCCCCC1)n2CCN1CCCCCC1	none
N#Cc1c(N)nc2c(c1-c1ccc3c(c1)OCO3)CCCCCC2	none (no result: D1 mod)
Cc1ccc(-c2nc3cc(N)ccc3o2)cc1	D1 mod -3.7
CCCC(=O)Nc1cc(Cl)ccc1N1CCN(C(=O)CC)CC1	none
CC(=O)c1c(C)nn(CC(O)COc2ccc3c(c2)CCC3)c1C (configuration not stated)	DAT uptake mod 15
Nn1cnnc1N/N=C/c1cc(Br)cc(Br)c1O	none (no result: D1 mod, DAT uptake mod, Ecoli tolC)
COCCNC(=O)CN(CC1CCCO1)C(=O)CCC(=O)Nc1ccccn1 (configuration not stated)	none
CC(=O)Nc1ccc(C(=O)CSc2ncn(-c3ccccc3)n2)cc1	PostGolgi ctrl 35
NC(=O)Cc1c[nH]c2cccc(O)c12	none (no result: Ecoli WT expand, PostGolgi ctrl, PostGolgi yeast)
CCCCc1ccc(C2C(C#N)=C(N)SC(N)=C2C#N)s1	Ecoli tolC 93
COc1ccc(-c2nnc(NC(=O)c3ccc(S(=O)(=O)N4COCC4(C)C)cc3)o2)cc1	Ecoli tolC 100 (no result: DAT uptake mod)
CC1CCN(C(=O)c2ccc(COc3ccccc3Cl)o2)CC1	Ecoli tolC 87
CCCNC(=O)c1c(N)n(-c2cc(OC)cc(OC)c2)c2nc3ccccc3nc12	none
Cc1ccc(SCC(=O)N(Cc2nc(-c3ccccc3)no2)C(C)C)cc1	Ecoli tolC 73.5, PostGolgi ctrl 30.3
CCOC(=O)C1=C(COc2ccccc2)NC(=O)NC1c1ccc2ccccc2c1 (configuration not stated)	none (no result: Ecoli WT expand, D1 mod, Ecoli tolC, PostGolgi ctrl, PostGolgi yeast)
CCOC(=O)C1=C(C)NC2=C(C(=O)CCC2)C1c1cccs1 (configuration not stated)	none
C=CCc1ccc(OCCCCCN2CCOCC2)c(OC)c1	none
CCCc1cc(C(N)=O)c(NC(C)=O)s1	none (no result: D1 mod)
CCCCN(C(=O)Cn1nnc2ccccc21)C(C(=O)NCCOC)c1cccs1 (configuration not stated)	none (no result: Ecoli WT expand, D1 mod, Ecoli tolC, PostGolgi ctrl, PostGolgi yeast)
Cc1cc(NC(=O)CN2CCN(c3ccccc3F)CC2)nc2c1c(=O)oc1ccccc12	none (no result: Ecoli WT expand, DAT uptake mod, PostGolgi ctrl, PostGolgi yeast)

From PubChem
